# Results as given in the EternaBench riboswitch data.
# System: MS2 coat protein
# Assay: apparent Kd, MS2 coat protein; higher = weaker binding; RNA-MaP array; FMN 200 µM where present
# Summary of the method: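 The apparent Kd is the median of filtered binding-curve fits, one per cluster, to green signal normalised to red-channel RNA signal and control-cluster median Fmax. The clusters were on Illumina sequencing chips, and stalled E. coli RNA polymerase had transcribed the designs on them. Titration used SNAP-549-labelled MS2 coat protein from 0.7 or 1.5 nM, doubling to 3 µM, without and then with constant ligand, in 100 mM Tris-HCl pH 7.5, 80 mM KCl, 4 mM MgCl2, BSA, DTT, yeast tRNA and Tween-20.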
# [1] = designed as: OFF switch for flavin mononucleotide, no ligand
# [2] = ligand present: flavin mononucleotide, designed as: OFF switch for flavin mononucleotide
# [3] = designed as: ON switch for flavin mononucleotide, no ligand
# [4] = ligand present: flavin mononucleotide, designed as: ON switch for flavin mononucleotide
Sequence,apparent Kd [1] [nM],apparent Kd [2] [nM],apparent Kd [3] [nM],apparent Kd [4] [nM]
AAUGAGCGAGGAUAUGCAACUGUAUGACCUACGUGUGCCAGACAUGAGGAUCACCCAUGUAGAAGGUGCUUUCC,59.7,51.3,–,–
AAUGGCGUGAUAAUGCUAAUUAAAACAUGAGGAUCACCCAUGUAGGAUAUCCUACCGAAAUGGUAGGAGAAGGACAAGCAAUGA,44.1,46.6,–,–
AAUGGGCAGCAGAAGGCAUGUCUACGGACAUGAGGAUCACCCAUGUAGUGAAGCCGAAAGGCGCAUGAGGAUAUGCUGCCCUAA,–,–,131,8.45
AAUGUGUGUCGAGGAUAUAUUAUAUGACAACAAACACAUACAUGAGGAUCACCCAUGUCCCAUGUAUAGAAGGCGAUGUGUGUG,–,–,130,174
AAUUAAUUAAUACAUGAGGAUCACCCAUGUAAUUAUUAGAUCAAGGAUAUCAGCUCGAUUAGAGCUGAGAAGGUGAUCACAUGU,–,–,412,102
AAUUAGGUCACAGGAUAUACAUCAUCCAUAGAUGUAGAAGGGUGUCAAAAUAAUAUCUGACAUGAGGAUCACCCAUGUUUCCAC,–,–,19.5,8.97
AAUUAGGUCACAGGAUAUACAUCAUCCAUAGAUGUAGAAGGGUGUCAAAGUAAUAUCUGACAUGAGGAUCACCCAUGUUUCCAC,–,–,23.3,9.28
AAUUAGUGAGGAUAUUUUAACAGUGGCAGUAGCCAGUGCAUGAAGAAGGCACAUGAGGAUCACCCAUGUUAUAA,101,91.5,–,–
AAUUAUAGGUAGAAGGUACUGACUUAUGUGUUGUAAGGAUAUACCAAAUUAUUAGAUCUCAAGUUACAUGAGGAUCACCCAUGU,–,–,9.18,7.97
AAUUAUAGGUAGAAGGUACUGUAUUAUGUGUUGUAAGGAUAUACUAUAUUAUUAGUUCUCAAGUUACAUGAGGAUCACCCAUGU,–,–,10.3,8.02
AAUUAUUCAGGAGGAUAUCCCAGGACAUGAGGAUCACCCAUGUUCGGGUUGCCCUCAUGAACGCCGGAGAAGGCCUGAACGAAU,13,17.1,–,–
AAUUCGUUCUAGAAGGUGCAUUUGUUAAACAUGCAAGGAUAUAGACAUGAGGAUCACCCAUGUCUAUGAGACAUCGGCCUCCUG,6.72,11.7,–,–
AAUUCGUUCUAGAAGGUGCAUUUUUUAAACAUGCAAGGAUAUAGACAUGAGGAUCACCCAUGUCUAUGAGACAUCGGCCUCCUG,6.3,13.3,–,–
AAUUGAAACGUAGGAUAUCGCUAUUAAUUAAUUCGAGAAGGACGUACAUGAGGAUCACCCAUGUUUAAUGGUGUAGUUUAGUUG,179,252,–,–
AAUUGACACGUAGGAUAUCGAUCUAAAUUAACUCGAGAAGGACGCACAUGAGGAUCACCCAUGUUUAAUGGAGUAGACAUGUUG,314,508,–,–
AAUUGACACGUAGGAUAUCGCUUUAAUUUAACACGAGAAGGACGUACAUGAGGAUCACCCAUGUUAAAUGGUGUAGAUUAAUUG,167,382,–,–
AAUUGUCGUGAGGAUAUGUACGUUUUAGUAACGACAGAAGGCAUGACAUGAGGAUCACCCAUGUUGUAAUCUGG,82,429,–,–
AAUUUAAUACAUGAGGAUCACCCAUGUAAAUUAAUUAAGAUCUAGGAUAUCAGCUCGAUUAGAGCUGAGAAGGAGAUCACAUGU,–,–,16.6,13.2
AAUUUACAGCGAGGAUAUACAUGAGGAUCACCCAUGUAAUCAUAUGAUAUUUUUUUUGUAUGAGUGUAGAAGGCGCAAAUAAAA,10.2,9.61,–,–
AAUUUACAGGUAGGAUAUACAUGAGGAUCACCCAUGUAAUCAUAUGAUAUUUUUUUUGUAUGAGUGUAGAAGGACCAAAUAAAA,9.75,8.48,–,–
ACAAAUCGAGGAUAUACAUGAGGAUCACCCAUGUGGAGUCCACUGCGCGGUUCUCAGCGUAGAAGGCGAAAACA,46.3,89.8,–,–
ACAACAGGCAGAGGAUAUGACUGGGUAGGAGUAACAUGAGGAUCACCCAUGUUAGAAGGCUGCGUCAAACAGCGAAAGGUACGC,52.4,91.6,–,–
ACAACUAAGCAGAAGGCAGUCAUAGCAUUCGUCAUGUAGACAUGAGGAUCACCCAUGUAUAGUGCUGAGGAUAUGCUUGGUUAG,11.3,9.47,–,–
ACAAGAUCAGGAUAUACAUGAGGAUCACCCAUGUAUAUAAAAAAAGGGCCUUCUACAUGUAGAAGGGAUCUUGU,13.8,13.7,–,–
ACAAGAUCAGGAUAUACAUGAGGAUCACCCAUGUUUAUCAAAAAAAAACUUUCUUUAUGUAGAAGGGAUCUUGU,13.8,13.6,–,–
ACACAUGAGGAUCACCCAUGUAGUAAUAGCUUCCGGACCUCACAGGAUAUAUGCAAGUUCGUUGCGUAGAAGGGUGAACUCUAA,–,–,89,92.5
ACACGGUAUGUAGGAUAUGCAUAGCAUUGCUAUGCAGAAGGACAUGAGGAUCACCCAUGUAUGUAUUCCAUACUAAUCCCGUGG,5.77,5.74,–,–

Sequence,apparent Kd [1] [nM],apparent Kd [2] [nM],apparent Kd [3] [nM],apparent Kd [4] [nM]
ACAGAGGCUGACAUGAGGAUCACCCAUGUUAGAUUGUUAUGUCAGGAUAUUAUCUGGCAACCAGAUAAGAAGGGACCCUCUGUG,–,–,31.2,8.45
ACAUAAAUUCGAGGAUAUCGGUGAUAUAAUUUACGAGAAGGCGAUAAUUGUUAUAAACUUAUAGACAUGAGGAUCACCCAUGUA,–,–,32.1,31.9
ACAUAAUACGAGAAGGGAGUACAUGAGGAUCACCCAUGUGCUCAGGUGUACUCAGGAUAUCGGCUGACGCAAGGUUCAGGGAAU,11.6,94.3,–,–
ACAUACAUUCGAGGAUAUCGGUGAGAAAUCUUUCGAGAAGGCGAUUCAUGAUUUAUUAUCCUGGACAUGAGGAUCACCCAUGUA,–,–,78.9,62.8
ACAUACAUUCGAGGAUAUCGGUGAGAAAUUUUACGAGAAGGCGAUUCAUGAUUUAUUAUUUUGGACAUGAGGAUCACCCAUGUA,–,–,83.5,34.1
ACAUACAUUCGAGGAUAUCGGUGAUUAAUUUUACGAGAAGGCGAUUUAAGAUAUAAUAUUUUAGACAUGAGGAUCACCCAUGUA,–,–,25.3,23.1
ACAUGAAAUCGAGGAUAUGCAAAAAAAAAAAAAGCAGAAGGCGAAAAAAAAACUCGAAAAAACAUGAGGAUCACCCAUGUAAAA,26.4,22.9,–,–
ACAUGAGGAUCACCCAUGUAGAAUGAAGAAGGUAGAUACUUGUGACUCACCCAUGUACAUAGGACUAAGGAUAUUCUAAUAAUU,–,–,26.3,13
ACAUGAGGAUCACCCAUGUAUACAUAGGAUAUUGAGGAUCAGGGAUGUUUUACAGGAUAUGUCUACAAGAAGGAUGCAAGUAAA,–,–,35.6,30
ACAUGAGGAUCACCCAUGUAUACAUAGGAUAUUGAGGAUCAGGGAUGUUUUACAGGAUAUGUCUACAAGAAGGAUGCAAGUACA,–,–,32.7,29.1
ACAUGAGGAUCACCCAUGUAUUACAUGGUUAUGUUUAUUAACAGAAGGCGAAAUUACCACUGUUUCGAGGAUAUGUAUUCUAUA,65.5,63,–,–
ACAUGAGGAUCACCCAUGUGUGCAUAGGAUAUUGUGGAUUAGGGAUGUUUUUUUGGAUUUGCCUACAAGAAGGAUGAAAGUGUU,–,–,14.3,12.6
ACAUGAGGAUCACCCAUGUUAAGCGAGGAUAUUUGACUGCACAUGAGGUUCGCCCAUGUCCUGCCGAAGAAGGUGCGAAUAAUU,–,–,54.2,17.6
ACAUGAGGAUCACCCAUGUUCACAUAGGAUAUUGAUUAUAUUGGUUUUAGAAUAGUAAUUAACCUCAAGAAGGAUGCCUGAUCU,–,–,12.5,10.9
ACAUGAGGAUCACCCAUGUUCACAUAGGAUAUUGAUUUUAUUGGUUUUAGAAUAGUAAUUAACCUCAAGAAGGAUGCCAGUUGU,–,–,11.1,9.31
ACAUGAGGAUCACCCAUGUUGAUAGUAGAAGGGACAGAGAAGUAGUAACAUGAGGAUCACCCAUGUCAGGAUAUGCGAAUUGGA,–,–,35.2,30.1
ACAUGAGGAUCACCCAUGUUUUCAUGGAUUAUUAUUCUUUGAUAGGAUAUGUUAGUUAAGUAUUUACAGAAGGAUCAUUACCAA,22.6,16.1,–,–
ACAUGAGGAUCACCCAUGUUUUUUGGGUACUCUUGAUACAGCAAGGAUAUGCAUUAUUUAUGUACGCAGAAGGUGCAUUACGUC,920,853,–,–
ACAUGAGGAUGAGGAUAUUCAUACAUGAGGAUAGAAGAAGGCAUACAUGAGGAUCACCCAUGUAUACACAUGAGGAUCGCCCAU,37.1,47.3,–,–
ACAUGAUAUGUAGGAUAUCACAUUAAUUGAUUAAUAAUUGAAUAUAGGAUUUGAGAAGGACAUUUACAUGAGGAUCACCCAUGU,17.6,13.1,–,–
ACAUGAUAUGUAGGAUAUCACAUUAAUUGAUUAAUAUAUCAAUAUAGAAUUUGAGAAGGACAUUUACAUGAGGAUCACCCAUGU,10.7,8.71,–,–
ACAUGCAUAGCGAUAUGAUCGAGAGAUCAUGUCGCUAAAUUUAGAAGGACAUGAGGAUCACCCAUGUAGGAUAUGGGAGCAUGG,–,–,42.8,10.3
ACAUGCAUAGCGAUAUGAUCGAGAGAUCAUGUCGCUAAAUUUAGAAGGACAUGAGGAUCACCCAUGUAGGAUAUGGGAGCAUGU,–,–,49.5,10.8
ACAUGCCUGUCGAUGCUCGACAUGAGGAUCACCCAUGUACAGCAGGAUAUGCAGAACUAACUCGUGCAGAAGGGCUGUACCUAA,90.8,226,–,–
ACAUGUCGUGAGAAGGACGGCGUGCAUAGCGCCGUAGGAUAUCAAGACAUGAGGAUCACCCAUGUACGCGUGUCCAGCCGUGCU,65.2,342,–,–
ACAUUAGUACCACAUGUAUUACAUGAGGAUCACCCAUGUUACUAGGAUAUGUAUUAGAAUUUACAACAGAAGGAGUUAUUAUGU,17.2,17.1,–,–
ACAUUGAAUGUGAGGAUAUCGAUGUGAUGGGUUGUCGAGAAGGCACAUGAGGAUCACCCAUGUGGGUUGUAGCA,144,362,–,–
